Converted amounts (≈) assume the structure as drawn.
Tests used:
[1] = tested on: Staphylococcus epidermidis; assay: Antibacterial activity against vancomycin-intermediate resistant Staphylococcus epidermidis NRS6 after 20 hrs by broth microdilution assay; type: functional; conditions: NRS6, 20 h
Streptococcus pyogenes = assay: Antibacterial activity against Streptococcus pyogenes H293 after 20 hrs by broth microdilution assay; type: functional; conditions: H293, 20 h
Streptococcus agalactiae = assay: Antibacterial activity against Streptococcus agalactiae SGBS005 after 20 hrs by broth microdilution assay; type: functional; conditions: SGBS005, 20 h
Staphylococcus aureus [2] = assay: Antibacterial activity against vancomycin-resistant Staphylococcus aureus HIP14300 after 20 hrs by broth microdilution assay; type: functional; conditions: HIP14300, 20 h
Staphylococcus aureus [3] = assay: Antibacterial activity against methicillin-resistant Staphylococcus aureus COL after 20 hrs by broth microdilution assay; type: functional
[4] = tested on: Staphylococcus epidermidis; assay: Antibacterial activity against vancomycin-intermediate resistant Staphylococcus epidermidis NRS53 after 20 hrs by broth microdilution assay; type: functional; conditions: NRS53, 20 h
Streptococcus pneumoniae = assay: Antibacterial activity against Streptococcus pneumoniae TCH8431 after 20 hrs by broth microdilution assay; type: functional; conditions: TCH8431, 20 h
Enterococcus faecium = assay: Antibacterial activity against vancomycin-resistant Enterococcus faecium ATCC 700221 after 20 hrs by broth microdilution assay; type: functional; conditions: ATCC 700221, 20 h
Procedure, shortened: (§1)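 Brain heart infusion broth at 37°C; E. faecium under 5% CO2. Cells at 0.5 McFarland are diluted 1:100 and exposed to serial dilutions (DMSO stocks 1 mM or 1 mg/mL; controls in water).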

Citrobacter freundii = assay: Antibacterial activity against Citrobacter freundii 4_7_47CFAA after 20 hrs by broth microdilution assay; type: functional
Procedure, shortened: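 Brucella broth, 37°C, 5% CO2. Inoculum is 0.5 McFarland diluted 1:100, with serial drug dilutions from DMSO stocks (1 mM or 1 mg/mL) and control antibiotics in water.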

Bacillus anthracis [5] = assay: Antibacterial activity against Bacillus anthracis UM23-1 after 20 hrs by broth microdilution assay; type: functional; conditions: UM23-1, 20 h
Yersinia enterocolitica = assay: Antibacterial activity against Yersinia enterocolitica WA-314 after 20 hrs by broth microdilution assay; type: functional; conditions: WA-314, 20 h
Procedure, shortened: (§2)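 Yersinia cultured in tryptic soy broth at 28°C. A 0.5 McFarland suspension diluted 1:100 receives serial dilutions of agents from 1 mM or 1 mg/mL DMSO stocks; control antibiotics are in water.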

Burkholderia multivorans = assay: Antibacterial activity against Burkholderia multivorans CF2 after 20 hrs by broth microdilution assay; type: functional; conditions: CF2, 20 h
Procedure, shortened: (§3)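 Medium is tryptic soy broth, 37°C. Overnight culture is adjusted to 0.5 McFarland, diluted 1:100 and exposed to serial dilutions (test agents from 1 mM or 1 mg/mL DMSO stocks; control antibiotics in water). Incubation lasts 20 h. MIC is the lowest concentration with no visible growth.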

Francisella tularensis = assay: Antibacterial activity against Francisella tularensis Utah 112 after 20 hrs by broth microdilution assay; type: functional; conditions: Utah 112, 20 h
Klebsiella pneumoniae = assay: Antibacterial activity against Klebsiella pneumoniae 700603 after 20 hrs by broth microdilution assay; type: functional; conditions: Klebsiella pneumoniae, 700603, 20 h; procedure, shortened: as §3
Escherichia coli = assay: Antibacterial activity against Escherichia coli DC10B after 20 hrs by broth microdilution assay; type: functional; procedure, shortened: as §3
Bacillus anthracis [6] = assay: Antibacterial activity against Bacillus anthracis Ames 35 after 20 hrs by broth microdilution assay; type: functional; conditions: Ames 35, 20 h
Rhodococcus erythropolis = assay: Antibacterial activity against Rhodococcus erythropolis SK121 after 20 hrs by broth microdilution assay; type: functional; conditions: SK121, 20 h
Procedure, shortened: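 R. erythropolis grown in brain heart infusion broth at 30°C. A 0.5 McFarland suspension diluted 1:100 is treated with serial dilutions from 1 mM or 1 mg/mL DMSO stocks; control antibiotics are in water.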

Corynebacterium striatum = assay: Antibacterial activity against Corynebacterium striatum FS-1 after 20 hrs by broth microdilution assay; type: functional; conditions: FS-1, 20 h
Bacillus cereus = assay: Antibacterial activity against Bacillus cereus Gibson 971 after 20 hrs by broth microdilution assay; type: functional; conditions: Gibson 971, 20 h
Bacillus anthracis [7] = assay: Antibacterial activity against Bacillus anthracis Weybridge after 20 hrs by broth microdilution assay; type: functional
Burkholderia cepacia = assay: Antibacterial activity against Burkholderia cepacia UCB 717 after 20 hrs by broth microdilution assay; type: functional; conditions: UCB 717, 20 h; procedure, shortened: as §3
Pseudomonas aeruginosa = assay: Antibacterial activity against Pseudomonas aeruginosa ATCC 15442 after 20 hrs by broth microdilution assay; type: functional; conditions: ATCC 15442, 20 h; procedure, shortened: as §3
Salmonella typhi = assay: Antibacterial activity against Salmonella typhi Ty2 after 20 hrs by Todd Hewitt broth broth microdilution method; type: functional, Salmonella enterica subsp. enterica serovar Typhi str. Ty2; conditions: Salmonella enterica
Yersinia pestis [8] = assay: Antibacterial activity against Yersinia pestis Kim D2 after 20 hrs by broth microdilution assay; type: functional; conditions: Kim D2, 20 h
Micrococcus luteus = assay: Antibacterial activity against Micrococcus luteus SK58 after 20 hrs by broth microdilution assay; type: functional; conditions: SK58, 20 h
Proteus mirabilis = assay: Antibacterial activity against Proteus mirabilis HM-752 after 20 hrs by broth microdilution assay; type: functional; conditions: HM-752, 20 h; procedure, shortened: as §3
Bacillus anthracis [9] = assay: Antibacterial activity against Bacillus anthracis Sterne 34F2 after 20 hrs by broth microdilution assay; type: functional; conditions: Sterne 34F2, 20 h
Staphylococcus aureus [10] = assay: Antibacterial activity against vancomycin-intermediate resistant Staphylococcus aureus AR-217 after 20 hrs by broth microdilution assay; type: functional; conditions: AR-217, 20 h
Shigella dysenteriae = assay: Antibacterial activity against Shigella dysenteriae Newcastle 1934 after 20 hrs by broth microdilution assay; type: functional; conditions: Newcastle 1934, 20 h; procedure, shortened: as §3
[11] = tested on: Yersinia pseudotuberculosis; assay: Antibacterial activity against Yersinia pseudotuberculosis P61 after 20 hrs by broth microdilution assay; type: functional; conditions: P61, 20 h; procedure, shortened: as §2
Yersinia pestis [12] = assay: Antibacterial activity against Yersinia pestis Kuma D7 after 20 hrs by broth microdilution assay; type: functional; conditions: Kuma D7, 20 h
Vibrio cholerae = assay: Antibacterial activity against Vibrio cholerae TS D4 after 20 hrs by Todd Hewitt broth broth microdilution method; type: functional; conditions: TS D4, 20 h
Brucella neotomae = assay: Antibacterial activity against Brucella neotomae 5K33 after 20 hrs by broth microdilution assay; type: functional; conditions: 5K33, 20 h
HepG2 = assay: Cytotoxicity against human HepG2 cells assessed as reduction in cell viability after 72 hrs by MTT assay; type: cell-based; conditions: HepG2, 72 h
Listeria monocytogenes = assay: Antibacterial activity against Listeria monocytogenes Gibson after 20 hrs by broth microdilution assay; type: functional; procedure, shortened: as §1
Acinetobacter baumannii = assay: Antibacterial activity against Acinetobacter baumannii AB5075 after 20 hrs by broth microdilution assay; type: functional; conditions: AB5075, 20 h

| Compound | MIC [1] | MIC (Streptococcus pyogenes) | MIC (Streptococcus agalactiae) | MIC (Staphylococcus aureus [2]) | MIC (Staphylococcus aureus [3]) | MIC (Streptococcus pneumoniae) | MIC (Enterococcus faecium) | MIC (Citrobacter freundii) | MIC (Bacillus anthracis [5]) | MIC (Yersinia enterocolitica) | MIC (Burkholderia multivorans) | MIC (Francisella tularensis) | MIC (Klebsiella pneumoniae) | MIC (Escherichia coli) | MIC (Bacillus anthracis [6]) | MIC (Rhodococcus erythropolis) | MIC (Corynebacterium striatum) | MIC (Bacillus cereus) | MIC (Bacillus anthracis [7]) | MIC (Burkholderia cepacia) | other results |
| --- | --- | --- | --- | --- | --- | --- | --- | --- | --- | --- | --- | --- | --- | --- | --- | --- | --- | --- | --- | --- | --- |
| CN[C@H](CC(C)C)C(=O)N[C@H]1C(=O)N[C@@H](CC(N)=O)C(=O)N[C@H]2C(=O)N[C@H]3C(=O)N[C@H](C(=O)N[C@H](C(=O)O)c4cc(O)cc(O)c4-c4cc3ccc4O)[C@H](O)c3ccc(c(Cl)c3)Oc3cc2cc(c3O[C@@H]2O[C@H](CO)[C@@H](O)[C@H](O)[C@H]2O[C@H]2C[C@](C)(N)[C@H](O)[C@H](C)O2)Oc2ccc(cc2Cl)[C@H]1O [VANCOMYCIN] | 8 µM (≈ 11.6 µg/mL) | ≤ 0.5 µM | ≤ 0.5 µM | > 32 µM | 1 µM (≈ 1.45 µg/mL) | ≤ 0.5 µM | > 32 µM | – | – | – | – | – | – | – | – | – | – | – | – | – | MIC [4]: 8 µg/mL (≈ 5.52 µM) |
| CCCSSC(=S)N(CC)CC | 32 µM (≈ 7.15 µg/mL) | 32 µM (≈ 7.15 µg/mL) | > 32 µM | 16 µM (≈ 3.57 µg/mL) | 16 µM (≈ 3.57 µg/mL) | > 32 µM | > 32 µM | > 32 µM | 4 µM (≈ 0.894 µg/mL) | > 32 µM | 32 µM (≈ 7.15 µg/mL) | 32 µM (≈ 7.15 µg/mL) | > 32 µM | > 32 µM | 4 µM (≈ 0.894 µg/mL) | 16 µM (≈ 3.57 µg/mL) | > 32 µM | 1 µM (≈ 0.223 µg/mL) | 4 µM (≈ 0.894 µg/mL) | > 32 µM | MIC (Pseudomonas aeruginosa): > 32 µM; MIC (Salmonella typhi): > 32 µM; MIC (Yersinia pestis [8]): 16 µM (≈ 3.57 µg/mL); MIC (Micrococcus luteus): 16 µM (≈ 3.57 µg/mL); MIC (Proteus mirabilis): > 32 µM; MIC (Bacillus anthracis [9]): 4 µM (≈ 0.894 µg/mL); MIC (Staphylococcus aureus [10]): 8 µM (≈ 1.79 µg/mL); MIC (Shigella dysenteriae): > 32 µM; MIC [11]: > 32 µM; MIC (Yersinia pestis [12]): 32 µM (≈ 7.15 µg/mL); MIC (Vibrio cholerae): 32 µM (≈ 7.15 µg/mL); MIC (Brucella neotomae): > 32 µM; IC50 (HepG2): 51 µM; MIC (Listeria monocytogenes): 16 µM (≈ 3.57 µg/mL); MIC (Acinetobacter baumannii): > 32 µM |
| CCCCCCSSC(=S)N(CC)CC [DIETHYLCARBAMO(DITHIOPEROXO)THIOATE] | 8 µM (≈ 2.12 µg/mL) | > 32 µM | > 32 µM | 8 µM (≈ 2.12 µg/mL) | 16 µM (≈ 4.25 µg/mL) | > 32 µM | > 32 µM | > 32 µM | 2 µM (≈ 0.531 µg/mL) | > 32 µM | > 32 µM | 32 µM (≈ 8.5 µg/mL) | > 32 µM | > 32 µM | 4 µM (≈ 1.06 µg/mL) | 8 µM (≈ 2.12 µg/mL) | 16 µM (≈ 4.25 µg/mL) | 2 µM (≈ 0.531 µg/mL) | 8 µM (≈ 2.12 µg/mL) | > 32 µM | MIC (Pseudomonas aeruginosa): > 32 µM; MIC (Salmonella typhi): > 32 µM; MIC (Yersinia pestis [8]): 32 µM (≈ 8.5 µg/mL); MIC (Micrococcus luteus): 16 µM (≈ 4.25 µg/mL); MIC (Proteus mirabilis): > 32 µM; MIC (Bacillus anthracis [9]): 4 µM (≈ 1.06 µg/mL); MIC (Staphylococcus aureus [10]): 4 µM (≈ 1.06 µg/mL); MIC (Shigella dysenteriae): > 32 µM; MIC [11]: > 32 µM; MIC (Yersinia pestis [12]): 32 µM (≈ 8.5 µg/mL); MIC (Vibrio cholerae): > 32 µM; MIC (Brucella neotomae): > 32 µM; IC50 (HepG2): 51 µM; MIC (Listeria monocytogenes): 8 µM (≈ 2.12 µg/mL); MIC (Acinetobacter baumannii): > 32 µM |

Reference: ChEMBL document CHEMBL4219167, “Disulfiram-based disulfides as narrow-spectrum antibacterial agents” (Bioorg Med Chem Lett, 2018)
